Compound activity: PubChem BioAssay, Johns Hopkins Ion Channel Center
Hits are enriched below; roughly 3.7% of the tested compounds scored in any of these assays.
KCNQ1 block = inhibitors of human KCNQ1 potassium channel; P51787; CHO-K1 KCNQ1, FluxOR thallium flux fluorescence; stronger effect = higher value; B-score at 10 µM; 310,000 compounds, 1.3% hits; AID 2642;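 active = compounds whose thallium flux B-score, printed positive for inhibition, exceeds three library SD while starting fluorescence stays within three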;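 note: channel opened by potassium depolarization with thallium stimulus after 20 min compound exposure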
KCNQ1 pot = human KCNQ1 channel potentiation or activation. P51787. CHO-K1 KCNQ1, thallium flux FluxOR fluorescence; stronger effect = higher value. B-score at 10 µM. 310,000 compounds, 0.35% hits. AID 2648;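 active = fluorescence ratio B-score, a plate-corrected score, at least three library SD, with initial intensity B-score within 5 SD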
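Schedule – 37 °C overnight plating, 90-min dark dye load, 20-min compound pretreatment · System – stable KCNQ1 CHO-K1 line · Probe or stimulus – thallium- and potassium-containing depolarizing buffer · Measured by – kinetic FluxOR fluorescence, 10 s baseline plus 110 s post-stimulus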
KCNK9 block = inhibitors of human KCNK9 two-pore domain potassium channel; 310,000 compounds, 1.2% hits; Q9NPC2; HEK293 KCNK9, FluxOR thallium flux fluorescence; stronger effect = lower value; AID 488922; B-score at 10 µM;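 active = ratio B-score over 3 SD below the library mean, with starting fluorescence within 5 SD of its mean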;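 note: negative B-score means less thallium flux so channel inhibition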
hERG rescue = compounds protecting human hERG from proarrhythmic drug block; 310,000 compounds, 0.51% hits; CHO-hERG, FluxOR thallium flux, dofetilide IC70 present; activation (rescue from dofetilide block), less the hit threshold, % at 10 µM; Q12809;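 active = activation above the mean of controls blocked by dofetilide plus 5 SD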;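 note: thallium influx through hERG after potassium depolarization seen as dye fluorescence rise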
KCNK3 inh = human KCNK3 channel inhibition, primary screen; CHO-KCNK3 thallium flux, FluxOR fluorescence; stronger effect = lower value; AID 602410; 340,000 compounds, 0.84% hits; B-score at 10 µM; O14649;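 active = B-score under library mean minus 4 SD, starting fluorescence ratio at most library mean plus 5 SD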;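 note: more negative B-score means stronger inhibition of thallium flux through KCNK3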
Kir21 inh = blocks the mouse Kir2.1 inward-rectifier potassium channel; HEK293-Kir2.1, FluxOR thallium flux fluorescence; stronger effect = lower value; 310,000 compounds, 0.85% hits; B-score at 10 µM; P35561;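 active = fluorescence ratio B-score at or below minus 3 SD of library scores, with starting-brightness B-score within 2 SD, cut at about -4.2 in these data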;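 note: channel flux triggered by added potassium and thallium sulfate stimulus; B-score of peak minus minimum fluorescence over baseline after thallium stimulus; more negative B-score means stronger Kir2.1 block with less thallium influx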
KCNK9 block conf = confirmation of human KCNK9 potassium channel inhibitors; shares compounds with KCNK9 block; HEK293 KCNK9 cells, FluxOR thallium flux fluorescence; inhibition, % at 10 µM; 4,900 compounds, 43% hits; AID 492992;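 active = thallium signal inhibited by more than 5 SD of the compound-free buffer control wells, on both duplicate plates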;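 note: 0% = assay buffer control wells without compound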
Kir21 sel = selectivity of KCNK9 modulators against mouse Kir2.1; Kir2.1 cells, FluxOR thallium flux fluorescence; inhibition, % at 10 µM; shares compounds with KCNK9 block; 4,900 compounds, 4% hits;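 active = thallium signal drop more than 5 SD beyond the mean of the no-compound control wells, seen in both duplicate plates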;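 note: signal is fluorescence rise after thallium addition divided by baseline fluorescence; plate controls were assay buffer only for no effect and full block by chlorpromazine control for full effect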
KCNK9 uninduced = second counter-screen for KCNK9 modulators: effect in non-induced cells; AID 492997; inhibition, % at 10 µM; 4,900 compounds, 40% hits; shares compounds with KCNK9 block; non-induced KCNK9-HEK293, FluxOR thallium flux;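 active = thallium signal drop beyond 5 SD of the untreated control mean, on both duplicate plates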;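 note: plate controls were buffer only IC0 wells for no effect and SID17386958 at its maximal inhibitory level for full effect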
* hit, by the source's call; i = inactive; . = no result shown.

SMILES	KCNQ1 block	KCNQ1 pot	KCNK9 block	hERG rescue	KCNK3 inh	Kir21 inh	KCNK9 block conf	Kir21 sel	KCNK9 uninduced
Cc1cc(Br)ccc1-n1[nH]c(C)c(C=Nc2cccc3nsnc23)c1=O	i	i	i	-5.9	i	-1.16	i	i	i
C=C(C)C1CC=C(CN2CCN(Cc3ccccc3)CC2)CC1 (stereo not given)	i	i	i	-5.4	i	-1.85	i	i	i
O=C(CCNc1cc(Cl)cc(Cl)c1)c1cccs1	i	i	-8.73*	-16.6	i	2.81	i	i	38.5%*
Nc1c(C(=O)Nc2ccc3c(c2)OCCO3)nnn1Cc1cccc(F)c1	i	i	i	-9.6	i	0.7	.	.	.
Cc1ccc(C(c2nnnn2C(C)(C)C)N(Cc2ccco2)Cc2cccs2)cc1 (stereo not given)	i	i	-17.2*	-7.5	i	1.14	65.5%*	i	30.5%*
CCC(C)(C)c1ccc(OCCCC[n+]2cccc(C)c2C)c(C(C)(C)CC)c1	i	i	-11.6*	-29.1	i	-9.53*	56.5%*	46.0%*	i
Cc1ccc(C)c(S(=O)(=O)N2CCN(C(=O)Cc3sc(C)nc3-c3ccc(F)cc3)CC2)c1	.	.	.	.	i	.	.	.	.
CCCCCCCCCCCC(=O)NC(Cc1ccc(OC)c([N+](=O)[O-])c1)C(=O)O (stereo not given)	i	i	i	-12.8	i	1.74	i	i	i
CCOc1ccc(N2C(=O)C3=C(C(c4ccc(Cl)cc4)=NCCN3)C2c2cccnc2)cc1 (stereo not given)	i	i	i	-9.5	i	0.22	.	.	.
CCOC(=O)C1=C(CSc2nc(-c3ccccc3)ccc2C#N)OC(N)=C(C#N)C1c1cccnc1 (stereo not given)	i	i	-18.5*	-10.8	-16.6*	0.13	68.5%*	i	40.5%*
Cc1cccc(CCNC(=O)Cn2ncc3c([nH]c4ccccc43)c2=O)c1	i	i	i	-5.2	i	-0.05	.	.	.
CCCCNC(=O)C(C#N)c1nc2ccccc2nc1N1CCN(Cc2ccc3c(c2)OCO3)CC1 (stereo not given)	.	.	.	.	i	.	.	.	.
COc1ccc(CCCc2nnc(SCC(=O)Nc3cc(C)ccc3C)o2)cc1	i	i	i	1.0	i	-2.77	i	i	i
COc1ccc(CN(CCC(c2ccco2)C(C)C)C(C)=O)cc1OC (stereo not given)	i	i	i	-9.7	i	-0.99	.	.	.
CC(C)c1nc(N2CCN(C(=O)c3ccccc3)CC2)c(C#N)c2c1COC(C)(C)C2	i	i	i	-11.8	i	-0.31	i	i	i
O=C1NN(c2ccccc2)C(=O)/C1=C\c1cccc(OC(=O)c2cccs2)c1	i	i	i	-3.5	i	0.12	.	.	.
COc1ccc(/C=N\NC(=O)c2ccc(=O)[nH]n2)cc1O	i	i	i	-5.3	i	-0.41	.	.	.
COc1ccc(NC2CCCN(C(=O)CCc3cccc(F)c3)C2)cc1 (stereo not given)	i	i	i	-9.6	i	-2.31	.	.	.
COc1ccccc1C/C(N)=N/OC(=O)COc1cccc2ccccc12	i	i	i	-12.1	i	-1.42	i	i	i
Cc1ccc(NC2CCCN(C(=O)C3CCCCC3)C2)cc1C (stereo not given)	i	i	i	-4.8	i	-3.15	i	i	i
CC12CCC(C(=O)NCCc3ccccc3)(OC1=O)C2(C)C (stereo not given)	i	i	i	-2.3	i	1.89	i	i	i
Cc1ccc(F)cc1NC(=O)COC(=O)COc1ccc(C#N)cc1	i	i	i	-4.8	i	0.22	.	.	.
CCCC1NC(=S)N(C2CCCCC2)C1=O (stereo not given)	i	i	i	-5.5	i	2.36	.	.	.
CSc1nnc(C)c(/C=C/Nc2ccc(F)cc2F)n1	i	i	i	-6.1	i	-0.89	.	.	.
